Activity calls are given as the source filed them. The rule behind the calls is not given here.
Legend:
Hepacivirus hominis [1] = test: Inhibition of HCV NS3 helicase ATP hydrolysis activity overexpressed in Escherichia coli BL21(DE3) assessed as inhibition of inorganic phosphate release by AM/MG-based colometric analysis in the presence of M13 ssDNA
[2] = system: Severe acute respiratory syndrome-related coronavirus; test: Inhibition of SARS coronavirus nsP13 helicase activity expressed in Escherichia coli Rosetta assessed inhibition of DNA unwinding activity at 10 uM by FRET assay
Method in brief: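 FRET dsDNA-unwinding assay using fluorescein/TAMRA-labelled duplex. When nsP13 unwinds the duplex, fluorescein emission is unquenched. Compound was added to the unwinding reaction at 10 µM, and fluorescence was read at 535 nm.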

[3] = system: Severe acute respiratory syndrome-related coronavirus; test: Inhibition of SARS coronavirus nsP13 ATP hydrolysis activity expressed in Escherichia coli Rosetta assessed as inhibition of inorganic phosphate release at 10 uM by AM/MG-based colometric analysis in the presence of M13 ssDNA
Hepacivirus hominis [4] = test: Inhibition of HCV NS3 helicase overexpressed in Escherichia coli BL21(DE3) assessed as inhibition of DNA unwinding activity at 10 uM by FRET assay
MCF-10A = test: Cytotoxicity in human MCF10A cells at 2 uM measured every 24 hrs for 3 days by hemocytometry; type: cell-based; settings: 72 h
Method in brief: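 MCF10A breast epithelial cells grown at 37°C in 5% CO2 and seeded at 2.0 × 10^5 per well. They were exposed to compound at 2 µM and harvested every 24 h for 3 days. Viable cells were counted by hemacytometer. Results are mean ± standard deviation, n = 6, compared by Student t-test.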

Row | SMILES | inhibition (Hepacivirus hominis [1]) | inhibition [2] | inhibition [3] | inhibition (Hepacivirus hominis [4]) | Activity (MCF-10A)
1 | CC1(C)CC[C@]2(C)CC=C3[C@]4(C)CC[C@H]5C(C)(C)[C@@H](O)CC[C@]5(C)[C@H]4CC[C@@]3(C)[C@@H]2C1 | inactive | inactive | 20% | inactive | 
2 | C=C1CC[C@@H]2[C@H]([C@H]3[C@H]1CC[C@]3(C)O)C2(C)C | inactive | inactive |  | inactive | 
3 | C[C@H]1O[C@@H](Oc2c(-c3cc(O)c(O)c(O)c3)oc3cc(O)cc(O)c3c2=O)[C@@H](O)[C@@H](O)[C@@H]1O | inactive | inactive | 20% | inactive | 
4 | C=C1CC[C@@H]2[C@](C)(CCC[C@]2(C)C(=O)O)[C@H]1CCc1ccoc1 | inactive | inactive |  | inactive | 
5 | CC(C)=CCOc1c2occc2cc2ccc(=O)oc12 | inactive | inactive |  | inactive | 
6 | C[C@H]1[C@H](C)CC[C@]2(C)CC[C@]3(C)C(=CC[C@@H]4[C@@]5(C)CC[C@H](O)C(C)(C)[C@@H]5CC[C@]43C)[C@H]12 | inactive | inactive |  | inactive | 
7 | CC[C@H](CC[C@@H](C)[C@H]1CC[C@H]2[C@@H]3CC=C4C[C@@H](O)CC[C@]4(C)[C@H]3CC[C@]12C)C(C)C | inactive | inactive |  | inactive | 
8 | Cc1cc(=O)c2c(O)c3c(cc2o1)OC(C)(C)[C@@H](O)C3 | inactive | inactive |  | inactive | 
9 | C/C=C(/C)C(=O)O[C@H]1Cc2c(cc3oc(CO)cc(=O)c3c2O)OC1(C)C | inactive | inactive |  | inactive | 
10 | O=c1c(O[C@@H]2O[C@H](CO)[C@@H](O)[C@H](O)[C@H]2O)c(-c2ccc(O)c(O)c2)oc2cc(O)cc(O)c12 | inactive | inactive |  | inactive | 
11 | CC[C@H](CC[C@@H](C)[C@H]1CC[C@H]2[C@@H]3CC=C4C[C@@H](O[C@@H]5O[C@H](CO)[C@@H](O)[C@H](O)[C@H]5O)CC[C@]4(C)[C@H]3CC[C@]12C)C(C)C | inactive | inactive |  | inactive | 
12 | O=c1cc(-c2ccccc2)oc2cc(O)cc(O)c12 | inactive | inactive |  | inactive | 
13 | C[C@H]1[C@@H](O)CC[C@@H]2[C@]1(C)CC[C@H]1[C@@]2(C)CC[C@@]2(C)[C@@H]3CC(C)(C)CC[C@]3(C)CC[C@]12C | inactive | inactive |  | inactive | 
14 | C[C@@H]1O[C@@H](O[C@H]2[C@H](Oc3cc(O)c4c(c3)O[C@H](c3ccc(O)cc3)CC4=O)O[C@H](CO)[C@@H](O)[C@@H]2O)[C@H](O)[C@H](O)[C@H]1O | inactive | inactive |  | inactive | 
15 | CC[C@H](/C=C/[C@@H](C)[C@H]1CC[C@H]2[C@@H]3CC=C4C[C@@H](O)CC[C@]4(C)[C@H]3CC[C@]12C)C(C)C | inactive | inactive |  | inactive | 
16 | Cc1cc(=O)c2c(O)c3c(cc2o1)OC(C)(C)[C@@H](O[C@H]1O[C@@H](CO)[C@H](O)[C@@H](O)[C@@H]1O)C3 | inactive | inactive |  | inactive | 
17 | COc1ccc(-c2oc3c(CC=C(C)C)c(O)cc(O)c3c(=O)c2O)cc1 | inactive | inactive |  | inactive | 
18 | O=C(/C=C/c1ccccc1)NCCCCNC(=O)c1ccccc1 | inactive | inactive |  | inactive | 
19 | COc1c2c(cc3oc(CO[C@@H]4O[C@H](CO)[C@@H](O)[C@H](O)[C@H]4O)cc(=O)c13)O[C@H](C(C)(C)O)C2 | inactive | inactive |  | inactive | 
20 | C=C[C@]1(C)CC[C@@]2(C)C3=CCC[C@](C)(CO)[C@@H]3CC[C@@H]2C1 | inactive | inactive |  | inactive | 
21 | COc1ccc([C@@H]2CC(=O)c3c(O)cc(O)cc3O2)cc1O[C@@H]1O[C@H](CO[C@@H]2O[C@@H](C)[C@H](O)[C@@H](O)[C@H]2O)[C@@H](O)[C@H](O)[C@H]1O | inactive | inactive |  | inactive | 
22 | CC(C)=CCc1c(O)c(CC=C(C)C)c2oc3c(O)cccc3c(=O)c2c1O | inactive | inactive |  | inactive | 

Row | SMILES | inhibition (Hepacivirus hominis [1]) | inhibition [2] | inhibition [3] | inhibition (Hepacivirus hominis [4]) | Activity (MCF-10A)
23 | C[C@H]1[C@H](C)CC[C@]2(C(=O)O)CC[C@]3(C)C(=CC[C@@H]4[C@@]5(C)CC[C@H](O)C(C)(C)[C@@H]5CC[C@]43C)[C@H]12 | inactive | inactive |  | inactive | 
24 | O=c1cc(-c2ccc(O)c(-c3c(O)cc(O)c4c(=O)cc(-c5ccc(O)cc5)oc34)c2)oc2cc(O)cc(O)c12 | inactive | inactive | 20% | inactive | 
25 | O=c1c(O)c(-c2cc(O)c(O)c(O)c2)oc2cc(O)cc(O)c12 [MYRICETIN] | inactive | inactive | > 90% | inactive | Non-toxic
26 | C=C(C)[C@@H](C)CC[C@@H](C)[C@H]1CC[C@@]2(C)[C@@H]3CC[C@H]4C(C)(C)C(=O)CC[C@]4(C)C3=CC[C@]12C | inactive | inactive |  | inactive | 
27 | C=C(C)[C@@H]1CC[C@]2(C(=O)O)CC[C@]3(C)[C@H](CC[C@@H]4[C@@]5(C)CC[C@H](O)C(C)(C)[C@@H]5CC[C@]43C)[C@@H]12 | inactive | inactive |  | inactive | 
28 | COc1ccc(C(=O)O[C@H]2[C@@H]3C=CO[C@@H](O[C@@H]4O[C@H](CO)[C@@H](O)[C@H](O)[C@H]4O)[C@@H]3[C@@]3(CO)O[C@@H]23)cc1O | inactive | inactive |  | inactive | 
29 | O=c1c(-c2ccc(O)cc2)coc2cc(O[C@@H]3O[C@H](CO)[C@@H](O)[C@H](O)[C@H]3O)ccc12 | inactive | inactive |  | inactive | 
30 | O=C(/C=C/c1ccccc1)NCCCCNC(=O)Cc1ccc(O)cc1 | inactive | inactive |  | inactive | 
31 | C=CCc1cc(OC)c(O)c(OC)c1 | inactive | inactive |  | inactive | 
32 | CCCCCCCCCCCCC/C=C1/C(=O)O[C@H](C)[C@@H]1O | inactive | inactive |  | inactive | 
33 | O=c1c(O[C@@H]2O[C@H](CO)[C@H](O)[C@H](O)[C@H]2O)c(-c2ccc(O)c(O)c2)oc2cc(O)cc(O)c12 | inactive | inactive |  | inactive | 
34 | CC1(C)CC[C@]2(C(=O)O)CC[C@]3(C)C(=CC[C@@H]4[C@@]5(C)CC[C@H](O)C(C)(C)[C@@H]5CC[C@]43C)[C@@H]2C1 | inactive | inactive |  | inactive | 
35 | COc1ccc(C(=O)O[C@H]2[C@@H]3C=CO[C@@H](O[C@@H]4O[C@H](CO)[C@@H](O)[C@H](O)[C@H]4O)[C@@H]3[C@@]3(CO)O[C@@H]23)cc1OC | inactive | inactive |  | inactive | 
36 | O=C(O)[C@H]1O[C@@H](Oc2cc3oc(-c4ccc(O)cc4)cc(=O)c3c(O)c2O)[C@H](O)[C@@H](O)[C@@H]1O | inactive | inactive |  | inactive | 
37 | O=C(/C=C/c1ccc(O)cc1)c1ccc(O)cc1O | inactive | inactive |  | inactive | 
38 | COc1ccc(-c2oc3c(CC=C(C)C)c(O[C@@H]4O[C@H](CO)[C@@H](O)[C@H](O)[C@H]4O)cc(O)c3c(=O)c2O[C@@H]2O[C@@H](C)[C@H](O)[C@@H](O)[C@H]2O)cc1 | inactive | inactive |  | inactive | 
39 | CC1(C)CC[C@]2(C(=O)O)CC=C3[C@]4(C)CC[C@H]5C(C)(C)[C@@H](O)CC[C@]5(C)[C@H]4CC[C@@]3(C)[C@@H]2C1 | inactive | inactive |  | inactive | 
40 | COc1cc(/C=C/C(=O)CC(=O)/C=C/c2ccc(O)c(OC)c2)ccc1O | inactive | inactive |  | inactive | 
41 | CC(C)=CCc1c(O)cc2oc3cc(O)c(O)c(CC=C(C)C)c3c(=O)c2c1O | inactive | inactive |  | inactive | 
42 | COc1ccc(-c2cc(=O)c3c(O)cc(O[C@H]4O[C@@H](CO)[C@H](O)[C@@H](O)[C@@H]4O)cc3o2)cc1O | inactive | inactive |  | inactive | 
43 | COc1c(O)cc2oc3cc(O)c4c(c3c(=O)c2c1CC=C(C)C)OC(C)(C)CC4 | inactive | inactive |  | inactive | 

— ChEMBL document CHEMBL2057104, “Identification of myricetin and scutellarein as novel chemical inhibitors of the SARS coronavirus helicase, nsP13” (Bioorg Med Chem Lett, 2012)
